Source: PMC8911528 (Organic & biomolecular chemistry, 2021)

Tests used:
[1] = target: T1, SF3B subunit of the spliceosome (Homo sapiens, UniProt O75533+Q7RTV0); conditions: cited from earlier work
[2] = target: T1, SF3B subunit of the spliceosome; experiment: In vitro splicing assay; type: biochemical; conditions: for reduction in splicing inhibitory potency compared to herboxidiene: relative to herboxidiene
In short: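 Radiolabeled RNA splicing substrate incubated in human cell nuclear extract with a dose range of test compound or DMSO control. RNA resolved by denaturing PAGE and bands quantified by phosphorimaging. Splicing efficiency is mRNA over total substrate RNA, normalised to DMSO. IC50 (half-maximal reduction of splicing versus DMSO) is from nonlinear regression, [inhibitor] vs normalised response, on three independent measurements, with 95% confidence intervals.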

WI-38 = conditions: human normal fibroblast cell line WI-38; cited from earlier work
human cells = conditions: cited from earlier work

## 5(R)-hydroxy herboxidiene [Compound 6]
[1]
  splicing inhibition relative to herboxidiene: slightly lower splicing inhibition than herboxidiene

## C=C1CC[C@H](CC(=O)O)O[C@@H]1/C(C)=C/C=C/[C@@H](C)C[C@@]1(C)O[C@@H]1[C@H](C)[C@@H](OC)[C@@H](C)O [Compound 12, 2-((2R,6S)-6-((S,2E,4E)-7-((2R,3R)-3-((2R,3R,4R)-4-hydroxy-3-methoxypentan-2-yl)-2-methyloxiran-2-yl)-6-methylhepta-2,4-dien-2-yl)-5-methylenetetrahydro-2H-pyran-2-yl)acetic acid]
[2]
  IC50: 0.4 µM

## CO[C@H]([C@@H](C)[C@H]1O[C@]1(C)C[C@H](C)/C=C/C=C(\C)[C@H]1O[C@@H](CC(=O)O)CC[C@H]1C)[C@@H](C)O [Compound 13, 2-((2R,5R,6S)-6-((S,2E,4E)-7-((2R,3R)-3-((2R,3R,4R)-4-hydroxy-3-methoxypentan-2-yl)-2-methyloxiran-2-yl)-6-methylhepta-2,4-dien-2-yl)-5-methyltetrahydro-2H-pyran-2-yl)acetic acid]
[2]
  IC50: 2.5 µM
  reduction in splicing inhibitory potency compared to herboxidiene: about 6 fold

## CO[C@H]([C@@H](C)[C@H]1O[C@]1(C)C[C@H](C)/C=C/C=C(\C)[C@H]1O[C@@H](CC(=O)O)CCC12CC2)[C@@H](C)O [Compound 14, 2-((4S,6R)-4-((S,2E,4E)-7-((2R,3R)-3-((2R,3R,4R)-4-hydroxy-3-methoxypentan-2-yl)-2-methyloxiran-2-yl)-6-methylhepta-2,4-dien-2-yl)-5-oxaspiro[2.5]octan-6-yl)acetic acid]
[2]
  IC50: 5.2 µM
[2]; relative to gem-dimethyl derivative 15
  loss of splicing inhibitory activity compared to gem-dimethyl derivative: 5 fold

## CO[C@H]([C@@H](C)[C@H]1O[C@]1(C)C[C@H](C)/C=C/C=C(\C)[C@H]1O[C@@H](CC(=O)O)CCC1(C)C)[C@@H](C)O [Compound 15, 2-((2R,6S)-6-((S,2E,4E)-7-((2R,3R)-3-((2R,3R,4R)-4-hydroxy-3-methoxypentan-2-yl)-2-methyloxiran-2-yl)-6-methylhepta-2,4-dien-2-yl)-5,5-dimethyltetrahydro-2H-pyran-2-yl)acetic acid]
[2]
  reduction in splicing inhibitory potency compared to herboxidiene: 3 fold

## CO[C@H]([C@@H](C)[C@H]1O[C@]1(C)C[C@H](C)/C=C/C=C(\C)[C@H]1O[C@@H](CC(=O)O)CC[C@@H]1C)[C@@H](C)O [herboxidiene]
WI-38
  cell cycle arrest: induces both G1 and G2/M cell cycle arrest

## C6 desmethyl herboxidiene [Compound 8]
[1]
  splicing inhibitory activity: slightly lower splicing inhibitory activity
Human cells
  anticancer activity in human cells: slightly lower
